These results are taken from ChEMBL document CHEMBL4680254, “Design, synthesis and discovery of 2(1H)-quinolone derivatives for the treatment of pulmonary fibrosis through inhibition of TGF-β/smad dependent and independent pathway” (Eur J Med Chem, 2020).

The test system of data set [1] is NRK-49F. As to the kind of experiment: Inhibition of TGF-beta-induced collagen accumulation in rat NRK-49F cells incubated for 2 days by PSR staining based microscopic analysis. The class given is functional, cell-based. To be noted: 48 h.
Data set [2] can be described thus: Cytotoxicity against rat NRK-49F cells assessed as cell survival rate at 10 uM incubated for 72 hrs by MTT assay. To be noted: read-out: Activity. In kind it is cell-based. The method, boiled down: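 NRK-49F cells were seeded at 0.5×10^5 cells/ml, cultured overnight, then exposed to compound 10 µM for 72 h. MTT was added and incubated 4 h, formazan dissolved in DMSO and absorbance read. Survival = (treated − zero)/(blank − zero) A ×100%, done in triplicate.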
(In general: Formazan colour is commonly taken as a measure of viable cells.)

Another data set relates to L929. As to the kind of experiment: Antimigratory activity in mouse L929 cells assessed as inhibition of TGF-beta-induced cell migration at 10 uM incubated for 24 hrs by wound healing assay. In kind it is functional, cell-based. The method, boiled down:
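Mouse L929 fibroblasts (MEM, 10% FBS, 37 °C, 5% CO₂) were grown to confluence and scratched with a pipette tip to a 100 µm wound. They were then kept in serum-free medium with or without TGF-β 5 ng/ml and compound 10 µM for 24 h. Wounds were imaged by light microscopy at 0, 12 and 24 h.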

Data set [3] relates to NRK-49F. As to the kind of experiment: Inhibition of TGF-beta-induced collagen accumulation in rat NRK-49F cells at 10 uM incubated for 2 days by PSR staining based microscopic analysis relative to control. In kind it is functional. The note with it: 48 h, time 2 day. In a few lines:
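NRK-49F cells were grown 3 days in DMEM with 5% FBS, then 2 days in DMEM with 1% ITS. Next came 2 days with TGF-β 5 ng/ml plus or minus compound 10 µM. Cells were fixed in 4% paraformaldehyde and stained 4 h with 0.1% Picrosirius Red, then rinsed with acetic acid. Dye was eluted with 0.1 M NaOH and OD read at 540 nm. Inhibition = […] ×100%, in triplicate.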

Activity calls are given as the source filed them. The rule behind the calls is not given here.

The IC50 is the midpoint of a concentration-inhibition curve. Usually inhibition stands for the percentage by which the read-out fell short of the control. `CC(C)(C)OC(=O)N1CCN(CC(=O)Nc2ccc(Oc3cc(=O)[nH]c4ccccc34)c(F)c2)CC1` yielded an IC50 in the data set on NRK-49F [1] of 6.12 µM. Further, in data set [2], the viability at 72 h, 10 µM came to 86.2%. Also, the inhibition result in the data set with L929 is “Active”. The inhibition at 10 µM with NRK-49F [3] is 89.1%.
Taken in the same sequence, the figures for `CC(C)(C)N1CCN(CC(=O)Nc2ccc(Oc3cc(=O)[nH]c4ccccc34)c(F)c2)CC1` were 4.47 µM, 93.1%, “Active” and 78%.
In the data set with NRK-49F [1], `CCN(CC)CC(=O)Nc1ccc(Oc2cc(=O)[nH]c3ccccc23)cc1` returned an IC50 of 5.27 µM. The viability at 72 h, 10 µM in data set [2] was 96.3%. The inhibition entry in the data set on L929 is “Active”. The compound also showed an inhibition at 10 µM in the data set on NRK-49F [3] of 86.1%.
